In brackets after ≈: the same amount, converted by molar mass. Activity calls are given as the source filed them. The rule behind the calls is not given here.
Columns and labels:
[1] = system: Cryptococcus neoformans; test: Antifungal activity against Cryptococcus neoformans H99 measured after 24 to 72 hrs; type: functional; settings: var grubii H99
How it was run: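 Modified CLSI broth microdilution with inoculum per M27A3. Compounds were serially diluted 32 to 0.03 μg/mL. Media: C. neoformans in HEPES-buffered YNB without amino acids (pH 7.0, 2% glucose); Candida strains in YNB without ammonium sulfate or amino acids plus 1% asparagine (pH 7.0, 2% glucose); A. fumigatus in RPMI (pH 7.0, 2% glucose).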

[2] = system: Cryptococcus neoformans; test: Fungicidal activity against Cryptococcus neoformans H99 measured after 72 hrs by time-kill assay; type: functional, var grubii H99
How it was run: (§1)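 Overnight C. neoformans washed in PBS and resuspended in HEPES-buffered YNB, pH 7.4. 2 × 10⁴ cells exposed to a range of drug concentrations in 10 mL with 0.5% DMSO final, at 37°C, 5% CO₂, shaking at 200 rpm. Aliquots sampled over 96 h, diluted and plated on YPD; CFU counted after 48 h at 30°C.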

[3] = system: A549; test: Cytotoxicity against human A549 cells after 24 to 48 hrs by MTT assay; type: functional; settings: read-out: LD50 (the source's name)
How it was run: (§2)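 A549 and HepG2 kept in DMEM with 10% FBS and 1% pen-strep. At passage 7, seeded at 10⁵ cells/well and allowed to adhere 14 h. Compound added at 0.03–128 μg/mL, untreated wells as controls. Incubation 37°C, 5% CO₂ for 24 or 48 h. MTT (5 mg/mL in PBS) added for 4 h, formazan dissolved in DMSO, OD570.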

[4] = system: HepG2; test: Cytotoxicity against human HepG2 cells after 24 to 48 hrs by MTT assay; type: functional; settings: read-out: LD50 (the source's name); how it was run: as §2
[5] = Selectivity index, ratio of LD50 for human A549 cells to MIC80 for Cryptococcus neoformans H99; type: toxicity; settings: read-out: Selectivity Index
How it was run: (§3)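 SI = LD₅₀/MIC₈₀. Cytotoxicity: A549 or HepG2 cells (DMEM, 10% FBS, passage 7, 10⁵ cells/well) adhered 14 h, then exposed to 0.03–128 μg/mL for 24 or 48 h at 37°C, 5% CO₂; MTT 4 h, formazan dissolved in DMSO, read at 570 nm. MIC₈₀ against C. neoformans from broth microdilution in HEPES-buffered YNB, pH 7.0.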

[6] = Selectivity index, ratio of LD50 for human HepG2 cells to MIC80 for Cryptococcus neoformans H99; type: toxicity; settings: read-out: Selectivity Index; how it was run: as §3
[7] = system: Cryptococcus neoformans; test: Fungistatic activity against Cryptococcus neoformans H99 by time-kill assay; type: functional, organism-based; settings: var grubii H99; how it was run: as §1
[8] = system: Cryptococcus neoformans; test: Fungicidal activity against Cryptococcus neoformans H99 measured after 48 hrs by time-kill assay; type: functional, var grubii H99; how it was run: as §1
[9] = system: Cryptococcus neoformans; test: Fungicidal activity against Cryptococcus neoformans H99 measured after 12 hrs by time-kill assay; type: functional, var grubii H99; how it was run: as §1

| Structure (SMILES) | MIC80 [1] | MFC100 [2] | CC50 [3] | CC50 [4] | selectivity ratio [5] | selectivity ratio [6] | Activity [7] | MFC100 [8] | MFC100 [9] |
| --- | --- | --- | --- | --- | --- | --- | --- | --- | --- |
| N#Cc1ccc(C(=O)N/N=C/c2cc(Br)cc(Br)c2O)cc1 | 0.06 µg/mL (≈ 0.142 µM) | 1 µg/mL (≈ 2.36 µM) | 64 µg/mL (≈ 151 µM) | 16 µg/mL (≈ 37.8 µM) | 1070 | 267 | – | – | – |
| O=C(N/N=C/c1cc(OC(F)(F)F)ccc1O)c1ccc(Br)cc1 | 0.25 µg/mL (≈ 0.62 µM) | 1 µg/mL (≈ 2.48 µM) | 16 µg/mL (≈ 39.7 µM) | 64 µg/mL (≈ 159 µM) | 64 | 256 | – | – | – |
| O=C(N/N=C/c1cc(Br)ccc1O)c1cc(Br)cc(Br)c1 | 0.06 µg/mL (≈ 0.126 µM) | – | 16 µg/mL (≈ 33.5 µM) | 16 µg/mL (≈ 33.5 µM) | 267 | 267 | Active | – | – |
| CN(C)c1ccc(C(=O)N/N=C/c2cc(Br)cc(Br)c2O)cc1 | 0.5 µg/mL (≈ 1.13 µM) | – | 16 µg/mL (≈ 36.3 µM) | 16 µg/mL (≈ 36.3 µM) | 32 | 32 | Active | – | – |
| O=C(N/N=C/c1ccc(Br)cc1O)c1ccc(Br)c(Br)c1 | 0.12 µg/mL (≈ 0.252 µM) | 0.5 µg/mL (≈ 1.05 µM) | 4 µg/mL (≈ 8.39 µM) | 8 µg/mL (≈ 16.8 µM) | 33.3 | 66.6 | – | – | – |
| O=C(N/N=C/c1c(O)ccc2ccccc12)c1ccc(Br)c(Br)c1 | 0.12 µg/mL (≈ 0.268 µM) | – | 4 µg/mL (≈ 8.93 µM) | 16 µg/mL (≈ 35.7 µM) | 33.3 | 133 | Active | – | – |
| O=C(N/N=C/c1cc(Br)ccc1O)c1ccc(OC(F)F)cc1 | 0.25 µg/mL (≈ 0.649 µM) | 2 µg/mL (≈ 5.19 µM) | 32 µg/mL (≈ 83.1 µM) | 16 µg/mL (≈ 41.5 µM) | 128 | 64 | – | – | – |
| O=C(N/N=C/c1cc(Br)cc(Br)c1O)c1ccc(OC(F)(F)F)cc1 | 0.5 µg/mL (≈ 1.04 µM) | 4 µg/mL (≈ 8.3 µM) | 64 µg/mL (≈ 133 µM) | 16 µg/mL (≈ 33.2 µM) | 128 | 32 | – | – | – |
| O=C(N/N=C/c1cc(Br)ccc1O)c1ccc(Br)c(Br)c1 | 0.25 µg/mL (≈ 0.524 µM) | 1 µg/mL (≈ 2.1 µM) | 8 µg/mL (≈ 16.8 µM) | 8 µg/mL (≈ 16.8 µM) | 32 | 32 | – | – | – |
| O=C(N/N=C/c1cc(Br)ccc1O)c1ccccc1C(F)(F)F | 1 µg/mL (≈ 2.58 µM) | 1 µg/mL (≈ 2.58 µM) | 16 µg/mL (≈ 41.3 µM) | 16 µg/mL (≈ 41.3 µM) | 16 | 16 | – | – | – |
| O=C(N/N=C/c1cc(Br)ccc1O)c1ccc(OC(F)(F)F)cc1F | 0.5 µg/mL (≈ 1.19 µM) | 0.5 µg/mL (≈ 1.19 µM) | 64 µg/mL (≈ 152 µM) | 8 µg/mL (≈ 19 µM) | 128 | 16 | – | – | – |
| O=C(N/N=C/c1c(O)ccc2ccccc12)c1ccc(Br)cc1Br | 0.12 µg/mL (≈ 0.268 µM) | – | 16 µg/mL (≈ 35.7 µM) | 64 µg/mL (≈ 143 µM) | 133 | 533 | – | 0.5 µg/mL (≈ 1.12 µM) | – |
| O=C(N/N=C/c1cc(Cl)ccc1O)c1ccc(Br)cc1Br | 0.25 µg/mL (≈ 0.578 µM) | – | 64 µg/mL (≈ 148 µM) | 64 µg/mL (≈ 148 µM) | 256 | 256 | – | – | 1 µg/mL (≈ 2.31 µM) |
| O=C(N/N=C/c1ccc(Br)cc1O)c1cccc(F)c1F | 0.5 µg/mL (≈ 1.41 µM) | – | 16 µg/mL (≈ 45.1 µM) | 16 µg/mL (≈ 45.1 µM) | 32 | 32 | – | 0.25 µg/mL (≈ 0.704 µM) | – |
| O=C(N/N=C/c1cc(Br)ccc1O)c1ccc(OC(F)(F)F)cc1 | 0.06 µg/mL (≈ 0.149 µM) | – | 4 µg/mL (≈ 9.92 µM) | 16 µg/mL (≈ 39.7 µM) | 66.6 | 267 | – | – | 1 µg/mL (≈ 2.48 µM) |
| O=C(N/N=C/c1cc(Cl)ccc1O)c1cc(Br)cc(Br)c1 | 0.12 µg/mL (≈ 0.277 µM) | – | 16 µg/mL (≈ 37 µM) | 16 µg/mL (≈ 37 µM) | 133 | 133 | – | – | 1 µg/mL (≈ 2.31 µM) |
| O=C(N/N=C/c1cccc(Br)c1O)c1cccc(C(F)(F)F)c1 | 1 µg/mL (≈ 2.58 µM) | – | 16 µg/mL (≈ 41.3 µM) | 16 µg/mL (≈ 41.3 µM) | 16 | 16 | – | 2 µg/mL (≈ 5.17 µM) | – |
| O=C(N/N=C/c1cc(Br)ccc1O)c1ccc(C(F)(F)F)cc1F | 0.5 µg/mL (≈ 1.23 µM) | – | 16 µg/mL (≈ 39.5 µM) | 16 µg/mL (≈ 39.5 µM) | 32 | 32 | – | 1 µg/mL (≈ 2.47 µM) | – |
| O=C(N/N=C/c1cc(Br)cc(Br)c1O)c1cnc2ccccc2c1 | 0.25 µg/mL (≈ 0.557 µM) | – | 32 µg/mL (≈ 71.3 µM) | 32 µg/mL (≈ 71.3 µM) | 128 | 128 | Active | – | – |
| CN(C)c1ccc(C(=O)N/N=C/c2ccc(Br)cc2O)cc1 | 0.25 µg/mL (≈ 0.69 µM) | – | 16 µg/mL (≈ 44.2 µM) | 16 µg/mL (≈ 44.2 µM) | 64 | 64 | Active | – | – |
| O=C(N/N=C/c1cc(Cl)ccc1O)c1cccc(F)c1F | 1 µg/mL (≈ 3.22 µM) | – | 72 µg/mL (≈ 232 µM) | 32 µg/mL (≈ 103 µM) | 72 | 32 | – | 0.5 µg/mL (≈ 1.61 µM) | – |
| O=C(N/N=C/c1cc(Br)cc(Br)c1O)c1ccc(C(F)(F)F)cc1 | 0.12 µg/mL (≈ 0.257 µM) | – | 4 µg/mL (≈ 8.58 µM) | 8 µg/mL (≈ 17.2 µM) | 33.3 | – | – | – | 1 µg/mL (≈ 2.15 µM) |
| O=C(N/N=C/c1cc(Cl)cc(Cl)c1O)c1cccc(Br)c1Br | 1 µg/mL (≈ 2.14 µM) | – | 64 µg/mL (≈ 137 µM) | 16 µg/mL (≈ 34.3 µM) | 64 | 16 | – | 1 µg/mL (≈ 2.14 µM) | – |
| Cc1ccc(O)c(/C=N/NC(=O)c2ccc(Br)c(Br)c2)c1 | 0.12 µg/mL (≈ 0.291 µM) | 0.5 µg/mL (≈ 1.21 µM) | 16 µg/mL (≈ 38.8 µM) | 16 µg/mL (≈ 38.8 µM) | 133 | 133 | – | – | – |
| O=C(N/N=C/c1ccc(Br)cc1O)c1cccc(Br)c1 | 0.5 µg/mL (≈ 1.26 µM) | – | 64 µg/mL (≈ 161 µM) | 8 µg/mL (≈ 20.1 µM) | 128 | 16 | – | 0.25 µg/mL (≈ 0.628 µM) | – |
| O=C(N/N=C/c1cc(C(F)(F)F)ccc1O)c1cccc(Br)c1 | 0.5 µg/mL (≈ 1.29 µM) | – | 16 µg/mL (≈ 41.3 µM) | 16 µg/mL (≈ 41.3 µM) | 32 | 32 | Active | – | – |
| O=C(N/N=C/c1ccc(Br)cc1O)c1cc(Br)cc(Br)c1 | 1 µg/mL (≈ 2.1 µM) | – | 4 µg/mL (≈ 8.39 µM) | 16 µg/mL (≈ 33.5 µM) | 4 | 16 | – | 1 µg/mL (≈ 2.1 µM) | – |
| O=C(N/N=C/c1cc(Br)cc(Br)c1O)c1cccc(Br)c1Br | 0.5 µg/mL (≈ 0.9 µM) | – | 32 µg/mL (≈ 57.6 µM) | 16 µg/mL (≈ 28.8 µM) | 64 | 32 | – | 2 µg/mL (≈ 3.6 µM) | – |
